Entries after “also recorded” stand apart in the source; their conditions may differ.
Tests used:
purified RLuc = biological target: T1, purified RLuc (Renilla reniformis, UniProt P27652); conditions: highest concentration tested = 57.5 μM
T1 sequence (P27652 1-311): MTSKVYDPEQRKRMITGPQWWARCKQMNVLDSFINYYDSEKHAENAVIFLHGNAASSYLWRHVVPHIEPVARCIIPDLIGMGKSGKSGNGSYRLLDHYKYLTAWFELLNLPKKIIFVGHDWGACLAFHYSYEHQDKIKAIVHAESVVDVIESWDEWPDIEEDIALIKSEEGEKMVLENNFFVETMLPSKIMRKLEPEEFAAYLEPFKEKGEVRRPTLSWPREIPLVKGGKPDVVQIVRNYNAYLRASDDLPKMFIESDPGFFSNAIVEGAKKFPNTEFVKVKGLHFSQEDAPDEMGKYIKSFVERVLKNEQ

miR-21 FLuc assay = assay: miR-21 FLuc cell-based reporter gene assay; conditions: 48-hour incubation with compound
Summary of the method: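 The cell-based reporter expresses wild-type FLuc and was optimized to detect increases in FLuc signal. Cells were exposed to test compound for 48 h. Unlike the read-through assay, there was no wash step before the detection reagent was added. Concentration–response curves were recorded.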

[1] = biological target: purified firefly luciferase (FLuc) (Photinus pyralis, UniProt P08659); assay: Mode of inhibition; type: biochemical; conditions: IC50 shift with 1 mM D-LH2, 1 mM ATP or high CoASH
purified firefly luciferase (FLuc), sequence (P08659 whole entry): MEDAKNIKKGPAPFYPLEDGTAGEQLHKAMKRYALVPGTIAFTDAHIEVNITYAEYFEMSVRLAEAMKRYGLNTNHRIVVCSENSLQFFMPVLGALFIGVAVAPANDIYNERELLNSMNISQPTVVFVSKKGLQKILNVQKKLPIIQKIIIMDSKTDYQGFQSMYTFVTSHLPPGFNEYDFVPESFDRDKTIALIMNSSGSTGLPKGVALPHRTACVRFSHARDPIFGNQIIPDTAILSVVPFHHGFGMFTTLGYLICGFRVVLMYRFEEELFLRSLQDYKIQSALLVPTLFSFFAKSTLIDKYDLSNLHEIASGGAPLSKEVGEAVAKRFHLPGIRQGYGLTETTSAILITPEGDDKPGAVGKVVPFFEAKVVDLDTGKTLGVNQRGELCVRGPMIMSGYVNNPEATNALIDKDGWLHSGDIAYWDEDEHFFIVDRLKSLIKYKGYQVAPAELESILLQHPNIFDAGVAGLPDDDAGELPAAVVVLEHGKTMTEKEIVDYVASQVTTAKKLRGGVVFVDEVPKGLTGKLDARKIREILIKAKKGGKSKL
Summary of the method: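 Purified P. pyralis FLuc was run in the standard luciferase assay (10 μM ATP and D-LH2, the KM levels). Test compounds were given as 12-point titrations, 57.5 μM to 0.3 nM final. One substrate was kept at KM and the other saturating (1 mM ATP or 1 mM D-luciferin), or 500 μM CoASH was added. Fold shift = IC50 at high substrate / IC50 at KM. There were three separate tests, each in duplicate.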

SMILES | Activity in RLuc assay (purified RLuc) | Mode of inhibition (substrate competition) [1] | also measured
O=C(Nc1ccccc1C(=O)O)c1cc(S(=O)(=O)Nc2cccc(F)c2)ccc1Cl [compound 1105141] | RLuc-active | – | –
CC(C)(C)C(=O)Nc1ccc(-c2nc3ccccc3s2)cc1 [CID: 16015828] | – | – | Effect on FLuc signal in cell-based miR-21 assay (miR-21 FLuc assay): strong activation
CC(=NNC(=O)c1ccccc1NC(=O)c1ccc(Cl)cc1)c1ccncc1 [CID: 16193026] | – | only ATP | –
O=C(Nc1ccccc1C(=O)O)c1cccc(S(=O)(=O)Nc2ccc(Br)cc2)c1 [compound 1087370] | RLuc-active | – | –
Cn1c(NN=Cc2cc3ccccc3nc2Cl)nc2ccccc21 [CID:4216593] | – | competitive with both D-LH2 and ATP; also recorded: significantly reduced by either ATP or D-LH2 | –
COc1ccc(-c2nc3ccccc3s2)cc1O [CID: 976322] | – | ATP was found to enhance inhibitor binding | –

Source: article PMC3449281 (Chemistry & biology, 2012)
